Laboratory results from ChEMBL document CHEMBL1134010, “Syntheses and antifungal activities of novel 3-amido bearing pseudomycin analogues” (Bioorg Med Chem Lett, 2001).
In brackets after ≈: the same amount, converted by molar mass. Positions of bridges follow the written chain, without caps; N, C: chain ends. Non-standard residues stand in square brackets, D forms with d. Residues, ends and D or L forms follow the SMILES beside them. *: point of attachment. Tetradecanoyl(3R-OH) = CCCCCCCCCCC[C@@H](O)CC(=O)*; Asp(3S-OH) = N[C@H](C(=O)O)[C@H](O)C(=O)O; Thr(4-Cl) = N[C@H](C(=O)O)[C@H](O)CCl; aThr = C[C@H](O)[C@H](N)C(=O)O; dDab = NCC[C@@H](N)C(=O)O; NHCH2CH2NMe2 = CN(C)CCN*; Dab = NCC[C@H](N)C(=O)O; Dhb = C/C=C(\N)C(=O)O; NHcPr = C1CC1N*

Legend:
Candida albicans [1] = assay: In vivo efficacy against murine Candidiasis dosed four times by intraperitoneal administration post-infection using Reed and Muench method.; format: functional; details: ip
Method in brief: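 Systemic candidiasis in mice, with PSB and amphotericin B as positive controls. Analogues were given at 20, 10 and 5 mg/kg, four doses at 0, 4, 24 and 48 post-infection. ED50 is the dose giving 50% survival relative to untreated infected animals, calculated by the Reed and Muench method.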

Candida albicans [2] = assay: In vitro minimum inhibitory concentration (MIC) against Candida albicans.; format: functional
Method in brief: (§1)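 Tested against Candida albicans, Cryptococcus neoformans and Aspergillus fumigatus, with PSB as positive control. MIC is taken as the lowest drug concentration giving 90–100% inhibition of visible growth relative to drug-free controls.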

Mus musculus [3] = assay: Compound was dosed four times to outbred, male ICR mice and signs of irritation (erythema, swelling, discoloration, necrosis and tail loss) were observed in tail irritation test; Yes; format: ADME, organism-based; details: in vivo
Aspergillus fumigatus = assay: In vitro minimum inhibitory concentration (MIC) against Aspergillus fumigatus.; format: functional; method in brief: as §1
Cryptococcus neoformans = assay: In vitro minimum inhibitory concentration (MIC) against Cryptococcus neoformans.; format: functional; method in brief: as §1
Mus musculus [4] = assay: In vivo efficacy against murine Candidiasis dosed four times by intraperitoneal administration post-infection using Reed and Muench method; Toxic; format: functional, organism-based
Mus musculus [5] = assay: Toxicity at a dose of 125 mg/kg in mice; Death; details: in vivo
Mus musculus [6] = assay: Toxicity at a dose of 100 mg/kg in mice; Death; details: in vivo
Mus musculus [7] = assay: In vivo efficacy against murine systemic Cryptococosis by intraperitoneal administration; format: functional; details: ip
Method in brief: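 Murine systemic cryptococcosis, ip dosing BID ×4 at 5.0, 1.25, 0.312 and 0.078 mg/kg. ED50 is the dose giving 50% survival relative to untreated infected animals.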

Mus musculus [8] = assay: Survival extension of the mice against Aspergillosis infection at a dose of 20 mg/kg; format: functional
Mus musculus [9] = assay: Toxicity at a dose of 75 mg/kg in mice; Death; details: in vivo
Rattus norvegicus = assay: Toxicity at a dose of 50 mg/kg in rats; Death; format: organism-based; parameters: dose 50 mg/kg; details: in vivo
Mus musculus [10] = assay: Survival extension of the mice against Aspergillosis infection at a dose of 1 mg/kg; format: functional
Method in brief: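 Murine systemic aspergillosis model, ip. The analogue was given BID at 50, 10 and 1 mg/kg, and survival extension of infected animals was recorded.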

| SMILES | ED50 (Candida albicans [1]) [mg/kg] | MIC (Candida albicans [2]) [µg/mL] | Tail vein toxicity (Mus musculus [3]) | MIC (Aspergillus fumigatus) [µg/mL] | MIC (Cryptococcus neoformans) [µg/mL] | ED50 (Mus musculus [4]) | Toxicity (Mus musculus [5]) | Toxicity (Mus musculus [6]) | ED50 (Mus musculus [7]) [mg/kg] | Survival extension (Mus musculus [8]) [%] | Toxicity (Mus musculus [9]) | Toxicity (Rattus norvegicus) | Survival extension (Mus musculus [10]) [%] |
| --- | --- | --- | --- | --- | --- | --- | --- | --- | --- | --- | --- | --- | --- |
| C/C=C1\NC(=O)[C@H]([C@H](C)O)NC(=O)[C@H](CCN)NC(=O)[C@H](CCCCN)NC(=O)[C@H](CC(N)=O)NC(=O)[C@@H](CCN)NC(=O)[C@@H](NC(=O)C[C@H](O)CCCCCCCCCCC)COC(=O)[C@H]([C@H](O)CCl)NC(=O)[C@H]([C@H](O)C(=O)O)NC1=O ({Tetradecanoyl(3R-OH)}-S[dDab]NK[Dab][aThr][Dhb][Asp(3S-OH)][Thr(4-Cl)]; ester 1-C) | < 0.8 | 2.5 (≈ 2.07 µM) | Active | 10 (≈ 8.29 µM) | < 0.01 | – | – | – | – | – | – | – | – |
| C/C=C1\NC(=O)[C@H]([C@H](C)O)NC(=O)[C@H](CCN)NC(=O)[C@H](CCCCN)NC(=O)[C@H](CC(=O)NCCCN(CC)CC)NC(=O)[C@@H](CCN)NC(=O)[C@@H](NC(=O)C[C@H](O)CCCCCCCCCCC)COC(=O)[C@H]([C@H](O)CCl)NC(=O)[C@H]([C@H](O)C(=O)O)NC1=O | < 4 | 20 (≈ 15.2 µM) | Active | > 20 | < 0.01 | – | – | – | – | – | – | – | – |
| C/C=C1\NC(=O)[C@H]([C@H](C)O)NC(=O)[C@H](CCN)NC(=O)[C@H](CCCCN)NC(=O)[C@H](CC(=O)NCCCCCCC)NC(=O)[C@@H](CCN)NC(=O)[C@@H](NC(=O)C[C@H](O)CCCCCCCCCCC)COC(=O)[C@H]([C@H](O)CCl)NC(=O)[C@H]([C@H](O)C(=O)O)NC1=O | – | 20 (≈ 15.3 µM) | – | > 20 | 0.312 (≈ 0.239 µM) | Toxic | – | – | – | – | – | – | – |
| C/C=C1\NC(=O)[C@H]([C@H](C)O)NC(=O)[C@H](CCN)NC(=O)[C@H](CCCCN)NC(=O)[C@H](CC(=O)O)NC(=O)[C@@H](CCN)NC(=O)[C@@H](NC(=O)C[C@H](O)CCCCCCCCCCC)COC(=O)[C@H]([C@H](O)CCl)NC(=O)[C@H]([C@H](O)C(=O)O)NC1=O [PSEUDOMYCIN B] ({Tetradecanoyl(3R-OH)}-S[dDab]DK[Dab][aThr][Dhb][Asp(3S-OH)][Thr(4-Cl)]; ester 1-C) | – | 0.625 (≈ 0.517 µM) | – | > 20 | 0.01 (≈ 0.00828 µM) | – | Death | Death | 1.8 | 46 | Death | Death | – |
| C/C=C1\NC(=O)[C@H]([C@H](C)O)NC(=O)[C@H](CCN)NC(=O)[C@H](CCCCN)NC(=O)[C@H](CC(=O)NC2CC2)NC(=O)[C@@H](CCN)NC(=O)[C@@H](NC(=O)C[C@H](O)CCCCCCCCCCC)COC(=O)[C@H]([C@H](O)CCl)NC(=O)[C@H]([C@H](O)C(=O)O)NC1=O ({Tetradecanoyl(3R-OH)}-S[dDab]D(NHcPr)K[Dab][aThr][Dhb][Asp(3S-OH)][Thr(4-Cl)]; ester 1-C) | < 5 | 0.156 (≈ 0.125 µM) | – | 20 (≈ 16 µM) | < 0.01 | – | Death | Death | 2.9 | – | – | – | 29 |
| C/C=C1\NC(=O)[C@H]([C@H](C)O)NC(=O)[C@H](CCN)NC(=O)[C@H](CCCCN)NC(=O)[C@H](CC(=O)NCCN)NC(=O)[C@@H](CCN)NC(=O)[C@@H](NC(=O)C[C@H](O)CCCCCCCCCCC)COC(=O)[C@H]([C@H](O)CCl)NC(=O)[C@H]([C@H](O)C(=O)O)NC1=O | < 5 | 10 (≈ 8 µM) | Active | 5 (≈ 4 µM) | < 0.01 | – | – | – | – | – | – | – | – |
| C/C=C1\NC(=O)[C@H]([C@H](C)O)NC(=O)[C@H](CCN)NC(=O)[C@H](CCCCN)NC(=O)[C@H](CC(=O)NCCC)NC(=O)[C@@H](CCN)NC(=O)[C@@H](NC(=O)C[C@H](O)CCCCCCCCCCC)COC(=O)[C@H]([C@H](O)CCl)NC(=O)[C@H]([C@H](O)C(=O)O)NC1=O | 6 | 1.25 (≈ 1 µM) | – | > 20 | 0.078 (≈ 0.0625 µM) | – | Death | Death | – | – | – | – | – |
| C/C=C1\NC(=O)[C@H]([C@H](C)O)NC(=O)[C@H](CCN)NC(=O)[C@H](CCCCN)NC(=O)[C@H](CC(=O)NCCN(C)C)NC(=O)[C@@H](CCN)NC(=O)[C@@H](NC(=O)C[C@H](O)CCCCCCCCCCC)COC(=O)[C@H]([C@H](O)CCl)NC(=O)[C@H]([C@H](O)C(=O)O)NC1=O ({Tetradecanoyl(3R-OH)}-S[dDab]D(NHCH2CH2NMe2)K[Dab][aThr][Dhb][Asp(3S-OH)][Thr(4-Cl)]; ester 1-C) | < 5 | 0.156 (≈ 0.122 µM) | – | 5 (≈ 3.91 µM) | < 0.01 | – | Death | Death | 2.5 | – | Death | – | 23 |
